Source: ChEMBL document CHEMBL1135780, “6-Chloro-3-alkylamino-4H-thieno[3,2-e]-1,2,4-thiadiazine 1,1-dioxide derivatives potently and selectively activate ATP sensitive potassium channels of pancreatic beta-cells” (J Med Chem, 2002)

Assays:
Beta-TC6 [1] = assay: Ability to inhibit the release of insulin from the mouse beta-TC6 cell line; format: functional, cell-based
Procedure, shortened: (§1)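 βTC6 cells, 5 × 10⁴/well, grown 3 days in DMEM + 10% FCS, 11 mM glucose, 20 mM Hepes. Washed twice in NN buffer with 0.1% BSA, preincubated 60 min, then 3 h with 22 mM glucose, 0.1 mM IBMX and serial compound dilutions. Insulin in supernatant measured by in-house ELISA (guinea pig anti-insulin, rat insulin standard). Reference compound as positive control.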

[2] = Changes in potassium fluxes assessed in the glucose responsive insulin-producing murine cell line beta-TC3; format: functional, cell-based, Mus musculus
Procedure, shortened: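 βTC3 membrane potential read as DiBAC4(3) fluorescence at 0.01, 0.1, 1, 10 and 100 µM, four wells each. Signal normalized to each well's initial value and expressed as fractional fluorescence change over 45 min incubation. EC50 from four-parameter nonlinear fit; mean ± SEM of at least three independent experiments.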

Rattus norvegicus [3] = organism: Rattus norvegicus; assay: Ability to relax phenylephrine-contracted rat aorta rings; format: functional
Beta-TC6 [4] = assay: Maximum inhibition of glucose stimulated insulin release from mouse beta-TC6 cells at 10 uM in vitro.; format: functional
Rattus norvegicus [5] = organism: Rattus norvegicus; assay: Maximum change in MAP in rat; format: functional
Procedure, shortened: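 Anaesthetized male Sprague–Dawley rats given 3 mg/kg iv bolus (0.3 mg/kg for one compound) in 0.15% NaOH/saline via jugular cannula. Maximal percent change in mean arterial pressure over 5 min after dosing; mean ± SEM, 2–4 animals.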

Beta-TC6 [6] = assay: Percentage insulin release in vitro in beta-TC6 cells; format: functional; conditions: Mus musculus; procedure, shortened: as §1
Rattus norvegicus [7] = organism: Rattus norvegicus; assay: Inhibition of glucose-stimulated insulin release from Wistar rat islets; format: functional
Procedure, shortened: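 Isolated rat islets held overnight in RPMI, 10% FCS, 11 mM glucose, then 10 islets/well overnight in DMEM, 10% FCS, 3 mM glucose. Run like the βTC6 assay (60 min NN buffer preincubation, 3 h with 22 mM glucose and serial dilutions) without IBMX. Insulin by in-house ELISA.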

Rattus norvegicus [8] = organism: Rattus norvegicus; assay: Vasodilation effects on Wistar rat mesenteric arteries precontracted with phenylephrine; format: functional
[9] = biological target: T1, Sulfonylurea receptor 1, Kir6.2 (Homo sapiens, UniProt Q09428+Q14654); assay: Inhibition of [3H]glibenclamide binding to HEK293 cells co-expressing human Sulfonylurea receptor SUR1 and Inward rectifier K+ channel Kir6.2 at high affinity state with 2 mM MgATP; format: cell-based
[10] = Half life after oral administration to Sprague-Dawley rats; format: ADME, organism-based; conditions: rat, in vivo
Procedure, shortened: (§2)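 Cassette dosing, two compounds per cassette, in Sprague–Dawley rats of about 180 g, n = 2. iv doses 0.5 or 0.89 mg/kg; oral doses 1.89 or 2.0 mg/kg. Vehicle 0.1 M potassium phosphate pH 8.0, or PEG 300 based. Heart-puncture sampling, one rat per point. Plasma levels by LC/MS/MS; noncompartmental analysis.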

[11] = biological target: T1, Sulfonylurea receptor 1, Kir6.2; assay: Inhibition of [3H]glibenclamide binding to HEK293 cells co-expressing human Sulfonylurea receptor SUR1 and Inward rectifier K+ channel Kir6.2 without ATP; format: cell-based
[12] = Oral bioavailability in rat (Sprague-Dawley); format: ADME, organism-based; conditions: Sprague-Dawley, in vivo; procedure, shortened: as §2
Rattus norvegicus [13] = organism: Rattus norvegicus; assay: Reduction in plasma insulin in 30 min post-injection in rat; format: functional; design: concentration or dose not given beside the values
Procedure, shortened: (§3)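 Postprandial male Sprague–Dawley rats, 280–320 g, under Hypnorm/Dormicum at 37 °C. 3 mg/kg iv bolus over 20 s via jugular cannula (0.3 mg/kg for one compound), dissolved in 0.15% NaOH and saline. Blood taken every 5–10 min from 15 min pre- to 30 min postinjection. Plasma insulin by ELISA, as % reduction from pre-dose level. 2–4 animals.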

[14] = biological target: T1, Sulfonylurea receptor 1, Kir6.2; assay: Inhibition of [3H]glibenclamide binding to HEK293 cells co-expressing human Sulfonylurea receptor SUR1 and Inward rectifier K+ channel Kir6.2 at low affinity state with 2 mM MgATP; format: cell-based
Rattus norvegicus [15] = organism: Rattus norvegicus; assay: Maximum reduction in plasma insulin in rat; format: functional; procedure, shortened: as §3
Rattus norvegicus [16] = organism: Rattus norvegicus; assay: Effective concentration required for relaxation of rat aorta rings; format: functional
Rattus norvegicus [17] = organism: Rattus norvegicus; assay: Effective concentration required for relaxation of the rat aorta rings; format: functional
[18] = Partition coefficient (logP); format: physicochemical; conditions: octanol/water
[19] = Compound was evaluated for physiochemical property pKa; format: physicochemical
Procedure, shortened: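 Potentiometric titration from pH 2 to 10.5 in 80% MeOH cosolvent. Three titrations on the same sample, with 0.15 M KCl added before the second. psKa values extrapolated to 0% cosolvent by Yasuda–Shedlovsky.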

[20] = LogD for water and octanol distribution coefficient at pH 7.4; format: physicochemical
Procedure, shortened: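 Octanol/water distribution measured by potentiometric titration, pH 10.5 to 2.0. Three titrations on one sample, with 1.00 mL then 10.00 mL octanol added before the second and third. Aqueous pKa used in refinement; combined multiset gives LogD at pH 7.4.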

T1 sequence (Q14654 whole entry): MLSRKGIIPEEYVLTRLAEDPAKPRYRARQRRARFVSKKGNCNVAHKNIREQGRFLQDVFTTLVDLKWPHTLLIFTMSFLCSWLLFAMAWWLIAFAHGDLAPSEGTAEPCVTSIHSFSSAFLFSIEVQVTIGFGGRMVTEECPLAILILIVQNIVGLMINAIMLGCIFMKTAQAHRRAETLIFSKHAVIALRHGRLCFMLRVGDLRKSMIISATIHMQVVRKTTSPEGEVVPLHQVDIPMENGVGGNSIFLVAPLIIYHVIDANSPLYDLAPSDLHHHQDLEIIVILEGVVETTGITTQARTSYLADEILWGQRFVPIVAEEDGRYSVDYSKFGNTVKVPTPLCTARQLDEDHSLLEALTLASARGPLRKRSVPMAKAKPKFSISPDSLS
T1 sequence (Q09428 whole entry): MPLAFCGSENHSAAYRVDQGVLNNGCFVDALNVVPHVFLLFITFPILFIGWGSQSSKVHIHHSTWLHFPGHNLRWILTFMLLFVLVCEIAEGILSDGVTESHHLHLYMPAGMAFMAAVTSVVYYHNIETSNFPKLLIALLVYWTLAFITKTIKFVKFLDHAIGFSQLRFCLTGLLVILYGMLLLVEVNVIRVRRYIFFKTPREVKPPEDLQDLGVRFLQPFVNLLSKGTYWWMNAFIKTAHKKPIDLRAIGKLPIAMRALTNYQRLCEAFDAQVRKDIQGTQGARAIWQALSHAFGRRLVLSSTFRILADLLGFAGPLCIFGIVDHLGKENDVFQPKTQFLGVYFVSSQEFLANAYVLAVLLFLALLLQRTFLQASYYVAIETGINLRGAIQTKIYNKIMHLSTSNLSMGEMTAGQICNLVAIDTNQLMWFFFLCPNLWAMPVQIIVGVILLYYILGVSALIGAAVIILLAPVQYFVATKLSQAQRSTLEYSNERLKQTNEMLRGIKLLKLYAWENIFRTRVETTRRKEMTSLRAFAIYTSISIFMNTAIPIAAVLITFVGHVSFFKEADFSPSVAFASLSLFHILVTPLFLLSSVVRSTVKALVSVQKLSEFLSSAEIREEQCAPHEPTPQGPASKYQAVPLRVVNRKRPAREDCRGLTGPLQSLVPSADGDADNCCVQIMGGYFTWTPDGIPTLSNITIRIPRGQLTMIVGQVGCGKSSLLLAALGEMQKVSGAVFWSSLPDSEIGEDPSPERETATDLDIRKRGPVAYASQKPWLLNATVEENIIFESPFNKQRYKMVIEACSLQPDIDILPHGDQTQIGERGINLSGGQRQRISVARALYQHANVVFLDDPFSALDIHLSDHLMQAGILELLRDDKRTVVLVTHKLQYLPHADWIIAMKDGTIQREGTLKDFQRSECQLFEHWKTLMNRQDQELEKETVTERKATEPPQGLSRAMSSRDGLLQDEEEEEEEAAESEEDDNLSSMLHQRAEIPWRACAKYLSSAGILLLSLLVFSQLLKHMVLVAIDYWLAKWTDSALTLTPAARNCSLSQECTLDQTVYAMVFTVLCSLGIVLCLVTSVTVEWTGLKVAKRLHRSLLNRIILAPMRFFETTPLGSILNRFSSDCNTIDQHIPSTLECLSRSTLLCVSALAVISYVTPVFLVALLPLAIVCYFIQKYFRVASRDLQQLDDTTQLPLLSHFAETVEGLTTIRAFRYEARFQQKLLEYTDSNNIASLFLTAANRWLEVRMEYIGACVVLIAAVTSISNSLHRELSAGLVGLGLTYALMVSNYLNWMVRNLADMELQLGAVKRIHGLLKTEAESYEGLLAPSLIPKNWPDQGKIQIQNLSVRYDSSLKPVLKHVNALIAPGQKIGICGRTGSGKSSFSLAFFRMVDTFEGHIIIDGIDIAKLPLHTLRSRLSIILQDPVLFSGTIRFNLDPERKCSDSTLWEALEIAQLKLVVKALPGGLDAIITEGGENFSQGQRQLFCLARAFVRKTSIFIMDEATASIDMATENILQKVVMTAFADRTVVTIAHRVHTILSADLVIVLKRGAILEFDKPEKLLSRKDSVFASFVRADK

Row | IC50 (Beta-TC6 [1]) [µM] | EC50 [2] [µM] | EC50 (Rattus norvegicus [3]) [µM] | SMILES | Emax at 10 µM (Beta-TC6 [4]) [%] | further results
1 | 25.6 | 8 | 6.8 | O=S1(=O)NC(NC2CCCCC2)=Nc2cc(Cl)sc21 | 40 | 
2 | 0.56 | 14 | > 300 | CC(C)[C@H](C)NC1=NS(=O)(=O)c2sc(Cl)cc2N1 | 80 | 
3 | 0.03 | 0.2 | 11.8 | CCC(C)(C)NC1=NS(=O)(=O)c2sc(Cl)cc2N1 |  | Change (Rattus norvegicus [5]): -34%; Emax (Beta-TC6 [6]): 82%; IC50 (Rattus norvegicus [7]): 0.02 µM; EC50 (Rattus norvegicus [8]): 29.4 µM; IC50 [9]: 0.18 µM; half-life [10]: 1.65 h; IC50 [11]: 899 µM; bioavailability [12]: 47%; Reduction (Rattus norvegicus [13]): 77%; IC50 [14]: 375 µM; Reduction (Rattus norvegicus [15]): 87%
4 | 1.01 | 0.3 | 75.3 | CC(C)[C@@H](C)NC1=NS(=O)(=O)c2sc(Cl)cc2N1 | 62 | 
5 | 0.75 | 17 | 2 | CC(NC1=NS(=O)(=O)c2sc(Cl)cc2N1)C(C)(C)C (racemic) | 56 | 
6 | 7.1 | 0.2 | 0.15 | CCCCCCNC1=NS(=O)(=O)c2sc(Cl)cc2N1 | 67 | EC50 (Rattus norvegicus [16]): 0.15 µM
7 | 21.1 |  | 262 | NC1=NS(=O)(=O)c2sc(Cl)cc2N1 | 27 | EC50 (Rattus norvegicus [16]): 262 µM
8 | 0.17 | 0.4 | 169 | CC(C)(C)NC1=NS(=O)(=O)c2sc(Cl)cc2N1 |  | Change (Rattus norvegicus [5]): -36%; Emax (Beta-TC6 [6]): 77%; IC50 (Rattus norvegicus [7]): 0.06 µM; EC50 (Rattus norvegicus [8]): 60.6 µM; IC50 [9]: 0.23 µM; IC50 [11]: 1350 µM; Reduction (Rattus norvegicus [13]): 71%; IC50 [14]: 393 µM; Reduction (Rattus norvegicus [15]): 85%
9 | 1.9 | 9 | 136 | CCNC1=NS(=O)(=O)c2sc(Cl)cc2N1 | 74 | EC50 (Rattus norvegicus [17]): 136 µM
10 | 0.17 |  | 34.8 | CC(C)C(C)NC1=NS(=O)(=O)c2sc(Cl)cc2N1 (racemic) | 79 | 
11 | 0.15 | 20 | 20.5 | CCC(C)CNC1=NS(=O)(=O)c2sc(Cl)cc2N1 (racemic) | 48 | logP [18]: 3.17; pKa [19]: 8.29; logD [20]: 3.14
12 | 4.89 | 2 | 25.2 | CC(C)CCCC(C)NC1=NS(=O)(=O)c2sc(Cl)cc2N1 (racemic) | 72 | 
13 | 1.15 | 0.4 | > 300 | O=S1(=O)NC(NC2CCCC2)=Nc2cc(Cl)sc21 |  | Change (Rattus norvegicus [5]): 29%; Emax (Beta-TC6 [6]): 67%; IC50 (Rattus norvegicus [7]): 0.44 µM; EC50 (Rattus norvegicus [8]): 10.8 µM; Reduction (Rattus norvegicus [13]): 22%; Reduction (Rattus norvegicus [15]): 99%
14 | 0.49 | 1.4 | 27 | O=S1(=O)NC(NC2CCC2)=Nc2cc(Cl)sc21 |  | Change (Rattus norvegicus [5]): 5%; Emax (Beta-TC6 [6]): 78%; IC50 (Rattus norvegicus [7]): 0.05 µM; EC50 (Rattus norvegicus [8]): 38.6 µM; IC50 [9]: 0.12 µM; half-life [10]: 1.88 h; IC50 [11]: 943 µM; bioavailability [12]: 49%; Reduction (Rattus norvegicus [13]): 100%; IC50 [14]: 146 µM; Reduction (Rattus norvegicus [15]): 100%
15 | 7.38 | > 30 | 28.2 | O=S1(=O)NC(NC2CC2)=Nc2cc(Cl)sc21 | 37 | 
